Values after ≈ are worked out from the molar mass of the structure shown.
Experiments:
Format in all cases: functional
Aspergillus niger = test: Antifungal activity against Aspergillus niger MTCC 282 after 120 hrs by serial dilution method; conditions: MTCC 282, 120 h
Procedure, shortened: (§1)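 Tube serial dilution MIC in Sabouraud dextrose broth. Stocks of 100 µg/ml were diluted in 1 ml sterile medium to 50–3.12 µg/ml, and each tube was inoculated with 100 µL of fungal suspension in sterile saline. Incubation at 25 ± 1 °C, 48 h for C. albicans and 120 h for A. niger. Fluconazole was the reference drug and DMSO the solvent control.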

Escherichia coli = test: Antibacterial activity against Escherichia coli MTCC 7443 after 24 hrs by serial dilution method; conditions: MTCC 7443, 24 h
Procedure, shortened: (§2)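 Tube serial dilution MIC. Compounds held as 100 µg/ml stocks and serially diluted in tubes of 1 ml sterile double strength nutrient broth to 50–3.12 µg/ml. Each tube was inoculated with 100 µL of bacterial suspension in sterile saline. Incubation at 37 ± 1 °C for 24 h. Norfloxacin was the reference drug and DMSO the solvent control.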

Bacillus subtilis = test: Antibacterial activity against Bacillus subtilis MTCC 441 after 24 hrs by serial dilution method; conditions: MTCC 441, 24 h; procedure, shortened: as §2
Candida albicans = test: Antifungal activity against Candida albicans MTCC 183 after 48 hrs by serial dilution method; conditions: MTCC 183, 48 h; procedure, shortened: as §1

Compound | MIC (Aspergillus niger) [µM] | MIC (Escherichia coli) [µM] | MIC (Bacillus subtilis) [µM] | MIC (Candida albicans) [µM]
O=C(CC(=O)OCc1cn(CCc2ccccc2)nn1)OCc1cn(CCc2ccccc2)nn1 | 26.3 (≈ 12.5 µg/mL) | 26.3 (≈ 12.5 µg/mL) | 26.3 (≈ 12.5 µg/mL) | 26.3 (≈ 12.5 µg/mL)
O=C(CCC(=O)OCc1cn(CCc2ccccc2)nn1)OCc1cn(CCc2ccccc2)nn1 | 25.6 (≈ 12.5 µg/mL) | 12.8 (≈ 6.25 µg/mL) | 25.6 (≈ 12.5 µg/mL) | 12.8 (≈ 6.25 µg/mL)
O=C(CC(=O)OCc1cn(Cc2ccccc2)nn1)OCc1cn(Cc2ccccc2)nn1 | 14 (≈ 6.25 µg/mL) | 28 (≈ 12.5 µg/mL) | 28 (≈ 12.5 µg/mL) | 14 (≈ 6.25 µg/mL)
OC(Cn1cncn1)(Cn1cncn1)c1ccc(F)cc1F [FLUCONAZOLE] | 10.2 (≈ 3.12 µg/mL) |  |  | 10.2 (≈ 3.12 µg/mL)
O=C(OCc1cn(CCc2ccccc2)nn1)c1cccc(C(=O)OCc2cn(CCc3ccccc3)nn2)n1 | 23.3 (≈ 12.5 µg/mL) | 23.3 (≈ 12.5 µg/mL) | 23.3 (≈ 12.5 µg/mL) | 23.3 (≈ 12.5 µg/mL)
O=C(OCc1cn(Cc2ccccc2)nn1)c1cccc(C(=O)OCc2cn(Cc3ccccc3)nn2)n1 | 24.6 (≈ 12.5 µg/mL) | 12.3 (≈ 6.27 µg/mL) | 12.3 (≈ 6.27 µg/mL) | 12.3 (≈ 6.27 µg/mL)
O=C(CCCC(=O)OCc1cn(Cc2ccccc2)nn1)OCc1cn(Cc2ccccc2)nn1 | 26.3 (≈ 12.5 µg/mL) | 26.3 (≈ 12.5 µg/mL) | 26.3 (≈ 12.5 µg/mL) | 13.5 (≈ 6.41 µg/mL)
O=C(CCC(=O)OCc1cn(Cc2ccccc2)nn1)OCc1cn(Cc2ccccc2)nn1 | 27.1 (≈ 12.5 µg/mL) | 27.1 (≈ 12.5 µg/mL) | 27.1 (≈ 12.5 µg/mL) | 13.5 (≈ 6.22 µg/mL)
O=C(OCc1cn(CCc2ccccc2)nn1)c1cccc(C(=O)OCc2cn(CCc3ccccc3)nn2)c1 | 23.3 (≈ 12.5 µg/mL) | 23.3 (≈ 12.5 µg/mL) | 23.3 (≈ 12.5 µg/mL) | 23.3 (≈ 12.5 µg/mL)
O=C(CCCCC(=O)OCc1cn(CCc2ccccc2)nn1)OCc1cn(CCc2ccccc2)nn1 | 24.2 (≈ 12.5 µg/mL) | 24.2 (≈ 12.5 µg/mL) | 24.2 (≈ 12.5 µg/mL) | 12.1 (≈ 6.25 µg/mL)
O=C(OCc1cn(CCc2ccccc2)nn1)c1ccc(C(=O)OCc2cn(CCc3ccccc3)nn2)cc1 | 23.3 (≈ 12.5 µg/mL) | 23.3 (≈ 12.5 µg/mL) | 23.3 (≈ 12.5 µg/mL) | 23.3 (≈ 12.5 µg/mL)
O=C(CCCCC(=O)OCc1cn(Cc2ccccc2)nn1)OCc1cn(Cc2ccccc2)nn1 | 12.8 (≈ 6.25 µg/mL) | 12.8 (≈ 6.25 µg/mL) | 25.6 (≈ 12.5 µg/mL) | 12.8 (≈ 6.25 µg/mL)
CCn1cc(C(=O)O)c(=O)c2cc(F)c(N3CCNCC3)cc21 [NORFLOXACIN] |  | 9.8 (≈ 3.13 µg/mL) | 9.8 (≈ 3.13 µg/mL) | 
O=C(CCCC(=O)OCc1cn(CCc2ccccc2)nn1)OCc1cn(CCc2ccccc2)nn1 | 24.9 (≈ 12.5 µg/mL) | 24.9 (≈ 12.5 µg/mL) | 24.9 (≈ 12.5 µg/mL) | 24.9 (≈ 12.5 µg/mL)
